Laboratory results taken from ChEMBL document CHEMBL1158120, “Cytotoxic oxygenated triterpenoid saponins from Symplocos chinensis” (J Nat Prod, 2006).

Assays:
Format in all cases: functional, cell-based
HCT-8 = assay: Cytotoxicity against human HCT8 cells by MTT assay
Outline: (§1)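 MTT read-out of tumour-cell viability. IC50 values in µM are reported as means of three independent experiments.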

A549 = assay: Cytotoxicity against human A549 cells by MTT assay; outline: as §1
BGC-823 = assay: Cytotoxicity against human BGC-823 cells by MTT assay; outline: as §1
Bel-7402 = assay: Cytotoxicity against human Bel-7402 cells by MTT assay; outline: as §1
A2780 = assay: Cytotoxicity against human A2780 cells by MTT assay; outline: as §1

COC(=O)[C@H]1O[C@@H](O[C@H]2CC[C@]3(C)[C@H]4CC=C5[C@@H]6CC(C)(C)[C@@H](OC(=O)/C=C(/C)CCC=C(C)C)[C@H](OC(=O)c7ccccc7)[C@]6(CO)[C@H](O)[C@H](O)[C@@]5(C)[C@]4(C)CC[C@H]3C2(C)C)[C@H](O[C@@H]2O[C@H](CO)[C@@H](O)[C@H](O)[C@H]2O)[C@@H](OC(C)=O)[C@@H]1O[C@@H]1O[C@@H](CO)[C@H](O)[C@H]1O [SYMPLOCOSOSIDE K]
IC50 (HCT-8): 2400 nM | IC50 (A549): 4 µM | IC50 (BGC-823): > 10 µM | IC50 (Bel-7402): 5.1 µM | IC50 (A2780): 800 nM

CC(=O)O[C@@H]1[C@@H](O[C@@H]2O[C@H](CO)[C@@H](O)[C@H](O)[C@H]2O)[C@H](O[C@H]2CC[C@]3(C)[C@H]4CC=C5[C@@H]6CC(C)(C)[C@@H](OC(=O)/C=C(/C)CCC=C(C)C)[C@H](OC(=O)C(C)C)[C@]6(CO)[C@H](O)[C@H](O)[C@@]5(C)[C@]4(C)CC[C@H]3C2(C)C)O[C@H](C(=O)O)[C@H]1O[C@@H]1O[C@@H](CO)[C@H](O)[C@H]1O [SYMPLOCOSOSIDE L]
IC50 (HCT-8): 1700 nM | IC50 (A549): > 10 µM | IC50 (BGC-823): > 10 µM | IC50 (Bel-7402): 2.7 µM | IC50 (A2780): 2400 nM

CC(=O)O[C@@H]1[C@@H](O[C@@H]2O[C@H](CO)[C@@H](O)[C@H](O)[C@H]2O)[C@H](O[C@H]2CC[C@]3(C)[C@H]4CC=C5[C@@H]6CC(C)(C)[C@@H](OC(=O)/C=C(\C)CCC=C(C)C)[C@H](OC(=O)C(C)C)[C@]6(CO)[C@H](O)[C@H](O)[C@@]5(C)[C@]4(C)CC[C@H]3C2(C)C)O[C@H](C(=O)O)[C@H]1O[C@@H]1O[C@@H](CO)[C@H](O)[C@H]1O [SYMPLOCOSOSIDE M]
IC50 (HCT-8): 2700 nM | IC50 (A549): > 10 µM | IC50 (BGC-823): > 10 µM | IC50 (Bel-7402): 3.8 µM | IC50 (A2780): 2300 nM

CCC(C)C(=O)O[C@H]1[C@H](OC(=O)/C=C/c2ccccc2)C(C)(C)C[C@H]2C3=CC[C@@H]4[C@@]5(C)CC[C@H](O[C@@H]6O[C@H](C(=O)O)[C@@H](O)[C@H](O)[C@H]6O[C@@H]6O[C@H](CO)[C@@H](O)[C@H](O)[C@H]6O)C(C)(C)[C@@H]5CC[C@@]4(C)[C@]3(C)[C@@H](O)[C@@H](O)[C@]21CO (stereo not given in full) [SYMPLOCOSOSIDE N]
IC50 (HCT-8): 1800 nM | IC50 (A549): > 10 µM | IC50 (BGC-823): > 10 µM | IC50 (Bel-7402): 1.7 µM | IC50 (A2780): 3200 nM

CC(=O)O[C@@H]1[C@@H](O[C@@H]2O[C@H](CO)[C@@H](O)[C@H](O)[C@H]2O)[C@H](O[C@H]2CC[C@]3(C)[C@H]4CC=C5[C@@H]6CC(C)(C)C[C@H](OC(=O)/C=C(/C)CCC=C(C)C)[C@]6(CO)[C@H](O)[C@H](O)[C@@]5(C)[C@]4(C)CC[C@H]3C2(C)C)O[C@H](C(=O)O)[C@H]1O[C@@H]1O[C@@H](CO)[C@H](O)[C@H]1O [SYMPLOCOSOSIDE O]
IC50 (HCT-8): 1700 nM | IC50 (A549): > 10 µM | IC50 (BGC-823): > 10 µM | IC50 (Bel-7402): 2.4 µM | IC50 (A2780): > 10000 nM

CCC(C)C(=O)O[C@H]1[C@H](OC(=O)c2ccccc2)C(C)(C)C[C@H]2C3=CC[C@@H]4[C@@]5(C)CC[C@H](O[C@@H]6O[C@H](C(=O)O)[C@@H](O[C@@H]7O[C@@H](CO)[C@H](O)[C@H]7O)[C@H](OC(C)=O)[C@H]6O[C@@H]6O[C@H](CO)[C@@H](O)[C@H](O)[C@H]6O)C(C)(C)[C@@H]5CC[C@@]4(C)[C@]3(C)[C@@H](O)[C@@H](O)[C@]21CO (stereo not given in full) [SYMPLOCOSOSIDE P]
IC50 (HCT-8): > 10000 nM | IC50 (A549): > 10 µM | IC50 (BGC-823): > 10 µM | IC50 (Bel-7402): > 10 µM | IC50 (A2780): 3300 nM

CCOC(=O)[C@H]1O[C@@H](O[C@H]2CC[C@]3(C)[C@H]4CC=C5[C@@H]6CC(C)(C)[C@@H](OC(=O)/C=C(/C)CCC=C(C)C)[C@H](OC(=O)C(C)CC)[C@]6(CO)[C@H](O)[C@H](O)[C@@]5(C)[C@]4(C)CC[C@H]3C2(C)C)[C@H](O[C@@H]2O[C@H](CO)[C@@H](O)[C@H](O)[C@H]2O)[C@@H](O)[C@@H]1O[C@@H]1O[C@@H](CO)[C@H](O)[C@H]1O (stereo not given in full) [SYMPLOCOSOSIDE Q]
IC50 (HCT-8): > 10000 nM | IC50 (A549): > 10 µM | IC50 (BGC-823): > 10 µM | IC50 (Bel-7402): > 10 µM | IC50 (A2780): 5500 nM

CCC(C)C(=O)O[C@H]1[C@H](OC(=O)/C=C(/C)CCC=C(C)C)C(C)(C)C[C@H]2C3=CC[C@@H]4[C@@]5(C)CC[C@H](O[C@@H]6O[C@H](C(=O)O)[C@@H](O)[C@H](O)[C@H]6O[C@@H]6O[C@H](CO)[C@@H](O)[C@H](O)[C@H]6O)C(C)(C)[C@@H]5CC[C@@]4(C)[C@]3(C)[C@@H](O)[C@@H](O)[C@]21CO (stereo not given in full) [SYMPLOCOSOSIDE R]
IC50 (HCT-8): 4400 nM | IC50 (A549): > 10 µM | IC50 (BGC-823): > 10 µM | IC50 (Bel-7402): 4.1 µM | IC50 (A2780): 1900 nM

CCC(C)C(=O)O[C@H]1[C@H](OC(=O)/C=C/c2ccccc2)C(C)(C)C[C@H]2C3=CC[C@@H]4[C@@]5(C)CC[C@H](O[C@@H]6O[C@H](CO)[C@@H](O[C@@H]7O[C@@H](CO)[C@H](O)[C@H]7O)[C@H](O)[C@H]6O[C@@H]6O[C@H](CO)[C@@H](O)[C@H](O)[C@H]6O)C(C)(C)[C@@H]5CC[C@@]4(C)[C@]3(C)[C@@H](O)[C@@H](O)[C@]21CO (stereo not given in full) [SYMPLOCOSOSIDE X]
IC50 (HCT-8): 1700 nM | IC50 (A549): 2.1 µM | IC50 (BGC-823): > 10 µM | IC50 (Bel-7402): 1.8 µM | IC50 (A2780): 1600 nM

CCC(C)C(=O)O[C@H]1[C@H](OC(=O)/C=C/c2ccccc2)C(C)(C)C[C@H]2C3=CC[C@@H]4[C@@]5(C)CC[C@H](O[C@@H]6O[C@H](CO)[C@@H](O[C@@H]7O[C@@H](CO)[C@H](O)[C@H]7O)[C@H](OC(C)=O)[C@H]6O[C@@H]6O[C@H](CO)[C@@H](O)[C@H](O)[C@H]6O)C(C)(C)[C@@H]5CC[C@@]4(C)[C@]3(C)[C@@H](O)[C@@H](O)[C@]21CO (stereo not given in full) [SYMPLOCOSOSIDE Y]
IC50 (HCT-8): > 10000 nM | IC50 (A549): > 10 µM | IC50 (BGC-823): > 10 µM | IC50 (Bel-7402): > 10 µM | IC50 (A2780): 3400 nM
